High-throughput results as filed in PubChem BioAssay.
Only some compounds are listed: those with a hit (about 3.3% of all), similar ones and a draw of the others.
Arr AP2 block – human beta-arrestin and AP2 interaction inhibition. inhibition, % at 10 µM. hit rate 0.31% among 340,000. FITC-arrestin peptide / GST-AP2 beads, flow cytometry; AP2 beta2 appendage carries R879A mutation;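 active = inhibition above a set limit, near 3 SD of compounds lacking own fluorescence, cut at about 54% in these data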
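Assay system: GST-AP2 R879A bound to glutathione beads, E. coli-expressed; Medium: PBS with 0.05% Tween 20 and 0.1% BSA; Also added: fluorescein-tagged arrestin peptide at 50 nM final; Timing: 12 min plus 1 h, RT; Measured by: flow cytometry, FL1 (488/535 nm); Evaluation: percent drop in bead-associated FITC signal.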
CendR NRP1 mod – alters CendR peptide binding to human NRP-1; O14786; FAM-RPARPAR peptide binding to NRP-1, fluorescence polarization; inhibition, % at 25 µM; hit rate 0.85% among 360,000;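 active = inhibition or corrected inhibition above about 18%, plus a signal ratio from 0.5 to 1.5, limit read from the data, passing the limit was not always enough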
Hep lipid drop – hepatic lipid droplet formation modulation; inhibition, % at 6.5 µM; AID 1656; AML12 mouse hepatocytes, oleate lipid droplets, BODIPY imaging; hit rate 0.4% among 240,000;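 active = lipid droplet intensity inhibited by at least 50%, with more than 500 cells counted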
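Material – mouse AML12 hepatocyte cell line, fixed after treatment · Compound dosing – one dose, 6.5 µM compound · Times – compound with oleate, overnight · Measured by – Image-based BODIPY and DAPI two-channel analysis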
sPLA2-III inh – Inhibits HGIII-sPLA2 liposome hydrolysis, primary screen. QFRET BODIPY PC-A2 liposome hydrolysis, fluorescence. inhibition, % at 12.2 µM. hit rate 0.56% among 370,000. AID 743126;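 active = inhibition above mean plus 3 SD of compounds lying within the high and low control bounds, cut at about 19% in these data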
PfM18AAP inh-1 – PfM18AAP enzyme inhibition; hit rate 1.2% among 290,000; inhibition, % at 7.35 µM; recombinant PfM18AAP, H-Glu-NHMec fluorogenic cleavage; AID 1822;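 active = inhibition above the campaign mean inhibition over all tested compounds plus 3 SD, cut at about 28% in these data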
HTR2A ag – agonists of mouse serotonin 5-HT2A receptor (HTR2A); activation, % at 7.6 µM; AID 624169; P35363; hit rate 0.66% among 360,000; CHO-K1 mHTR2A beta-arrestin complementation, luminescence; percent of 30 µM serotonin response;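 active = activation above a run cutoff, the mean activation of all tested compounds plus 3 SD, cut at about 14% in these data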
PfM18AAP inh-2 – confirmation of Plasmodium falciparum M18 aspartyl aminopeptidase inhibitors. inhibition, % at 7.35 µM. shares compounds with PfM18AAP inh-1. hit rate 28% among 2,400. recombinant PfM18AAP, H-Glu-NHMec fluorogenic cleavage;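 active = mean inhibition over replicate wells above the hit cutoff set for the earlier primary screen, cut at about 29% in these data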
CTSL1 confirm – counter-screen for PFM18AAP inhibitors: confirmation of human cathepsin L inhibitors; shares compounds with PfM18AAP inh-1; purified cathepsin L1, Z-Leu-Arg-MCA fluorescence; inhibition, % at 5.96 µM; 2,400 tested, under 10 active; AID 2178;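 active = average inhibition across replicates above the hit cutoff set in the earlier primary screen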
Target sequence (P07711 whole entry, looked up): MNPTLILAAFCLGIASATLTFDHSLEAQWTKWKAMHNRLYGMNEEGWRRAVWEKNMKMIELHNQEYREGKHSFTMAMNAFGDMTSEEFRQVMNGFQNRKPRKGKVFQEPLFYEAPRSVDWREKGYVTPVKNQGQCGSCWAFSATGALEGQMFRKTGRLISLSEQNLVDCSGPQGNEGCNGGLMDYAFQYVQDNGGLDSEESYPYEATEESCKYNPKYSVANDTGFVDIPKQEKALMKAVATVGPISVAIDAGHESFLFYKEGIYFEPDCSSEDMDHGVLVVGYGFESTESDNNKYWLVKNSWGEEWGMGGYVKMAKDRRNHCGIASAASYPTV
Each line names hits and unclear results; the compound was inactive in the other large screens (follow-up assays come after a bar, where shown).

Cc1cc(C)c(NC(=O)/C=C\C(=O)O)c([N+](=O)[O-])c1	none
O=C(Nn1cnnc1)c1ccccc1Cl	PfM18AAP inh-1 55.4 | PfM18AAP inh-2 40.0 | CTSL1 confirm inactive
CC(C)CNS(=O)(=O)c1ccc(Br)cc1N1CCC[C@@H]1CO	none (no result: Hep lipid drop, PfM18AAP inh-1)
COc1cccc(C(=O)Nn2cnnc2)c1OC	PfM18AAP inh-1 43.3 | PfM18AAP inh-2 51.5 | CTSL1 confirm inactive
CSc1sc(-c2ccnc(SCC(=O)C(C)(C)C)n2)c2c1C(=O)CC(C)(C)C2	PfM18AAP inh-1 35 | PfM18AAP inh-2 inactive | CTSL1 confirm inactive
COc1ccc(C(=O)COC(=O)c2cc(S(=O)(=O)N3CCCCC3)ccc2N2CCOCC2)c(OC)c1	none (no result: Hep lipid drop, PfM18AAP inh-1)
CCCCc1cn(C[C@H]2CC[C@@H]([C@@H]3CC[C@H](Cn4cc(CCCC)nn4)O3)O2)nn1	none
O=C1NC(=S)SC1=C1CCCC1	PfM18AAP inh-1 35.7 | PfM18AAP inh-2 inactive | CTSL1 confirm inactive
COc1ccc(C(=O)CCC(=O)NCCc2c[nH]c3ccccc23)cc1	none
CCOC(=O)[C@]12CCCC=C1N(Cc1ccc(OC)cc1)C(=O)[C@@H]2CC(=O)NCC12CC3CC(CC(C3)C1)C2	none (no result: Arr AP2 block, CendR NRP1 mod, Hep lipid drop, PfM18AAP inh-1, HTR2A ag)
CC(=O)CC[C@H]1CC[C@]2(CCCN(C(=O)C3CCCCC3)C2)O1	none (no result: Arr AP2 block, CendR NRP1 mod, Hep lipid drop, PfM18AAP inh-1, HTR2A ag)
C=CCNC(=O)c1sc(=S)n(-c2ccc(C(=O)OCC)cc2)c1N	PfM18AAP inh-1 42.3 | PfM18AAP inh-2 inactive | CTSL1 confirm inactive
Cc1cc(C)n(-c2nc(Nc3ccccc3)nc(-n3nc(C)cc3C)n2)n1	none (no result: Hep lipid drop)
COc1ccc2c(-c3ccccc3)cc(N3CCOCC3)nc2c1	PfM18AAP inh-1 50.5 | PfM18AAP inh-2 inactive | CTSL1 confirm inactive
CCOC(=O)c1c(C2COc3ccccc3O2)csc1N (stereo not given)	PfM18AAP inh-1 60 (no result: Hep lipid drop) | PfM18AAP inh-2 inactive | CTSL1 confirm inactive
CC1(C(=O)NS(=O)(=O)c2ccc(Cl)cc2)CCN1C(=O)Cc1ccsc1 (stereo not given)	none (no result: Arr AP2 block, Hep lipid drop, PfM18AAP inh-1)
O=C(NC1=N[C@@]2(C=C3CCCCC3n3c(=O)n(-c4ccccc4)c(=O)n32)[C@H](Cc2ccccc2)N1Cc1ccccc1)c1ccccc1 (stereo not given in full)	none (no result: Arr AP2 block, CendR NRP1 mod, Hep lipid drop, PfM18AAP inh-1, HTR2A ag)
COc1ccccc1NC(=O)Nn1cnnc1	PfM18AAP inh-1 65.0 (no result: Hep lipid drop) | PfM18AAP inh-2 51.3 | CTSL1 confirm inactive
Cc1ccc(C(c2c(C)[nH][nH]c2=O)c2c(C)[nH][nH]c2=O)cc1[N+](=O)[O-]	PfM18AAP inh-1 34 | PfM18AAP inh-2 inactive | CTSL1 confirm inactive
O=C(CSc1nnc(-c2ccccc2)o1)Nn1cnnc1	PfM18AAP inh-1 72.1 (no result: Hep lipid drop) | PfM18AAP inh-2 72.6 | CTSL1 confirm inactive
COC(=O)[C@]12C[C@H](CC(=O)NCCCCc3ccccc3)C(=O)N(Cc3ccccc3)C1=C[C@H](COCc1ccccc1)O[C@@H]2C	none (no result: Arr AP2 block, CendR NRP1 mod, Hep lipid drop, PfM18AAP inh-1, HTR2A ag)
O=S1(=O)N=C(Nc2nncs2)c2ccccc21	PfM18AAP inh-1 41.3 | PfM18AAP inh-2 51.5 | CTSL1 confirm inactive
COc1ccc(-[n+]2c(C)cc(/C=C3\Sc4ccccc4N3C)cc2C)cc1	PfM18AAP inh-1 45 (no result: Arr AP2 block) | PfM18AAP inh-2 inactive | CTSL1 confirm inactive
Cc1cc(C)c2nc(-c3ccccn3)cc(C(=O)Nn3cnnc3)c2c1	PfM18AAP inh-1 44.1 (no result: Hep lipid drop) | PfM18AAP inh-2 29.4 | CTSL1 confirm inactive
NC(=O)C1CCN(C(=S)c2ccc(-c3ccc(Br)cc3)o2)CC1	PfM18AAP inh-1 49.0 | PfM18AAP inh-2 inactive | CTSL1 confirm inactive
O=C(COc1cccc2cccnc12)NNC(=S)Nc1ccccc1	PfM18AAP inh-1 35 (no result: Arr AP2 block, CendR NRP1 mod, sPLA2-III inh, HTR2A ag) | PfM18AAP inh-2 77 | CTSL1 confirm inactive
O=C(NCC(c1ccco1)N1CCCCC1)c1cccc(S(=O)(=O)Nc2ccc(F)cc2)c1 (stereo not given)	none (no result: Hep lipid drop, PfM18AAP inh-1)
CCOc1ccc(C(=O)Oc2cc(C)[nH]c(=O)c2[N+](=O)[O-])cc1OCC	none
Oc1ccc(-c2nc3ccc4ccccc4c3c3c2CCC3)cc1O	PfM18AAP inh-1 47 | PfM18AAP inh-2 32 | CTSL1 confirm inactive
COc1ccc(OC)c(NC(=O)CS(=O)(=O)c2ccccc2)c1	none
COC(=O)[C@]12C[C@H](CC(=O)N3CCN(C(=O)C4CC4)CC3)C(=O)N(Cc3ccco3)C1=C[C@H](C1CCCC1)O[C@@H]2C	none (no result: Arr AP2 block, CendR NRP1 mod, Hep lipid drop, PfM18AAP inh-1, HTR2A ag)
COc1ccc(CNCc2cc3c(cc2[N+](=O)[O-])OCO3)cc1	PfM18AAP inh-1 38.3 | PfM18AAP inh-2 inactive | CTSL1 confirm inactive
COc1ccccc1-c1cnc(C(O)c2cccc(F)c2)[nH]1 (stereo not given)	none (no result: Arr AP2 block, Hep lipid drop, PfM18AAP inh-1)
CN1C(=O)N(c2cccc3ccccc23)C(n2cncn2)C1(C)C (stereo not given)	PfM18AAP inh-1 81 (no result: Hep lipid drop) | PfM18AAP inh-2 77 | CTSL1 confirm inactive
